ChEMBL document CHEMBL1759915, “Synthesis and anticancer effects of some novel pyrazolo[3,4-d]pyrimidine derivatives by generating reactive oxygen species in human breast adenocarcinoma cells” (Eur J Med Chem, 2011)
In brackets after ≈: the same amount, converted by molar mass.

Assays:
[1] = system: MCF7; experiment: Decrease in glutathione peroxidase level in human MCF7 cells; format: functional, cell-based
[2] = system: MCF7; experiment: Effect on RNA level in human MCF7 cells assessed per 10 '6 cells at 20 ug/ml after 24 hrs (reference value: 11.50 +/- 0.70 ug/10^6 cells); format: functional
Outline: (§1)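 After 24 h exposure of MCF-7 cells to compound at 2, 5, 10 or 20 µg/ml at 37 °C, nucleic acids were precipitated from cell homogenates. DNA was extracted and assayed by the Zhou et al. method, and RNA by a kit-derived procedure. Results given per 10⁶ cells as means ± S.E. of four experiments versus untreated control.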

[3] = system: MCF7; experiment: Effect on CAT level in human MCF7 cells assessed per mg protein at 2 ug/ml after 24 hrs (reference value: 7.90+/- 0.67 U/mg of protein); format: functional
[4] = system: MCF7; experiment: Effect on glutathione level in human MCF7 cells assessed per mg protein at 5 ug/ml by Ellman method after 24 hrs (reference value: 39.82 +/- 4.20 nmol/mg of protein); format: functional
[5] = system: MCF7; experiment: Decrease in RNA level in human MCF7 cells assessed per 10 '6 cells after 24 hrs relative to control; format: functional, cell-based; outline: as §1
[6] = system: MCF7; experiment: Effect on CAT level in human MCF7 cells assessed per mg protein at 20 ug/ml after 24 hrs (reference value: 7.90+/- 0.67 U/mg of protein); format: functional
[7] = system: MCF7; experiment: Effect on glutathione peroxidase level in human MCF7 cells assessed per mg protein at 2 ug/ml after 24 hrs (reference value: 11.20 +/- 1.36 U/mg of protein); format: functional
[8] = system: MCF7; experiment: Effect on RNA level in human MCF7 cells assessed per 10 '6 cells at 10 ug/ml after 24 hrs (reference value: 11.50 +/- 0.70 ug/10^6 cells); format: functional; outline: as §1
[9] = system: MCF7; experiment: Effect on CAT level in human MCF7 cells assessed per mg protein at 10 ug/ml after 24 hrs (reference value: 7.90+/- 0.67 U/mg of protein); format: functional
[10] = system: MCF7; experiment: Effect on glutathione level in human MCF7 cells assessed per mg protein at 20 ug/ml by Ellman method after 24 hrs (reference value: 39.82 +/- 4.20 nmol/mg of protein); format: functional
[11] = system: MCF7; experiment: Effect on hydrogen peroxide level in human MCF7 cells assessed per mg protein at 5 ug/ml by Wolf's method after 24 hrs (reference value: 12.50 +/- 1.54 nmol/mg of protein); format: functional
[12] = system: MCF7; experiment: Effect on SOD level in human MCF7 cells assessed per mg protein at 10 ug/ml after 24 hrs (reference value: 27.61+/- 3.72 U/mg of protein); format: functional
[13] = system: MCF7; experiment: Effect on glutathione level in human MCF7 cells assessed per mg protein at 2 ug/ml by Ellman method after 24 hrs (reference value: 39.82 +/- 4.20 nmol/mg of protein); format: functional
[14] = system: MCF7; experiment: Effect on CAT level in human MCF7 cells assessed per mg protein at 5 ug/ml after 24 hrs (reference value: 7.90+/- 0.67 U/mg of protein); format: functional
[15] = system: MCF7; experiment: Increase in SOD level in human MCF7 cells; format: functional, cell-based
[16] = system: MCF7; experiment: Decrease in CAT level in human MCF7 cells; format: functional, cell-based
[17] = system: MCF7; experiment: Effect on RNA level in human MCF7 cells assessed per 10 '6 cells at 2 ug/ml after 24 hrs (reference value: 11.50 +/- 0.70 ug/10^6 cells); format: functional; outline: as §1
[18] = system: MCF7; experiment: Increase in hydrogen peroxide level in human MCF7 cells; format: functional, cell-based
[19] = system: MCF7; experiment: Effect on glutathione peroxidase level in human MCF7 cells assessed per mg protein at 10 ug/ml after 24 hrs (reference value: 11.20 +/- 1.36 U/mg of protein); format: functional
[20] = system: MCF7; experiment: Decrease in DNA level in human MCF7 cells assessed per 10 '6 cells after 24 hrs relative to control; format: functional, cell-based; outline: as §1
[21] = system: MCF7; experiment: Effect on RNA level in human MCF7 cells assessed per 10 '6 cells at 5 ug/ml after 24 hrs (reference value: 11.50 +/- 0.70 ug/10^6 cells); format: functional; outline: as §1
[22] = system: MCF7; experiment: Effect on hydrogen peroxide level in human MCF7 cells assessed per mg protein at 20 ug/ml by Wolf's method after 24 hrs (reference value: 12.50 +/- 1.54 nmol/mg of protein); format: functional
[23] = system: MCF7; experiment: Effect on DNA level in human MCF7 cells assessed per 10 '6 cells at 20 ug/ml after 24 hrs (reference value: 6.80 +/- 0.70 ug/10^6 cells); format: functional; outline: as §1
[24] = system: MCF7; experiment: Effect on hydrogen peroxide level in human MCF7 cells assessed per mg protein at 2 ug/ml by Wolf's method after 24 hrs (reference value: 12.50 +/- 1.54 nmol/mg of protein); format: functional
[25] = system: MCF7; experiment: Effect on SOD level in human MCF7 cells assessed per mg protein at 20 ug/ml after 24 hrs (reference value: 27.61+/- 3.72 U/mg of protein); format: functional
[26] = system: MCF7; experiment: Effect on DNA level in human MCF7 cells assessed per 10 '6 cells at 2 ug/ml after 24 hrs (reference value: 6.80 +/- 0.70 ug/10^6 cells); format: functional; outline: as §1
[27] = system: MCF7; experiment: Effect on SOD level in human MCF7 cells assessed per mg protein at 2 ug/ml after 24 hrs (reference value: 27.61+/- 3.72 U/mg of protein); format: functional
[28] = system: MCF7; experiment: Decrease in glutathione level in human MCF7 cells; format: functional, cell-based
[29] = system: MCF7; experiment: Effect on DNA level in human MCF7 cells assessed per 10 '6 cells at 5 ug/ml after 24 hrs (reference value: 6.80 +/- 0.70 ug/10^6 cells); format: functional; outline: as §1
[30] = system: MCF7; experiment: Effect on hydrogen peroxide level in human MCF7 cells assessed per mg protein at 10 ug/ml by Wolf's method after 24 hrs (reference value: 12.50 +/- 1.54 nmol/mg of protein); format: functional
[31] = system: MCF7; experiment: Effect on glutathione peroxidase level in human MCF7 cells assessed per mg protein at 5 ug/ml after 24 hrs (reference value: 11.20 +/- 1.36 U/mg of protein); format: functional
[32] = system: MCF7; experiment: Effect on DNA level in human MCF7 cells assessed per 10 '6 cells at 10 ug/ml after 24 hrs (reference value: 6.80 +/- 0.70 ug/10^6 cells); format: functional; outline: as §1
[33] = system: MCF7; experiment: Effect on glutathione level in human MCF7 cells assessed per mg protein at 10 ug/ml by Ellman method after 24 hrs (reference value: 39.82 +/- 4.20 nmol/mg of protein); format: functional
[34] = system: MCF7; experiment: Effect on glutathione peroxidase level in human MCF7 cells assessed per mg protein at 20 ug/ml after 24 hrs (reference value: 11.20 +/- 1.36 U/mg of protein); format: functional
[35] = system: MCF7; experiment: Effect on SOD level in human MCF7 cells assessed per mg protein at 5 ug/ml after 24 hrs (reference value: 27.61+/- 3.72 U/mg of protein); format: functional
[36] = system: MCF7; experiment: Antiproliferative activity against human MCF7 cells after 24 hrs by MTT assay; format: functional, cell-based; settings: for IC50: MCF7, 24 h
Outline: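 MCF-7 cells (DMEM, 10% heat-inactivated FCS, penicillin/streptomycin, 37 °C, 5% CO2) plated at 0.65 × 10⁵ cells/well and given 24 h to attach. Exposed to compound or cisplatin at 2, 5, 10 or 20 µg/ml for 24 h at 37 °C. MTT added for 4 h, formazan dissolved in DMSO, absorbance read at 570 nm. Viability taken relative to untreated cells and IC50 derived.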

CCSc1ncnc2c1cnn2-c1nc(C)nc2sc3c(c12)-c1ccccc1CC3
Activity [1]: Dose-dependent effect
Activity [2]: 3.61 µg/10^6 cells
Activity [3]: 3.6 U/mg protein
Activity [4]: 19.16 nmol
Activity [5]: Dose-dependent effect
Activity [6]: 1.55 U/mg protein
Activity [7]: 5.6 U/mg protein
Activity [8]: 4 µg/10^6 cells
Activity [9]: 1.76 U/mg protein
Activity [10]: 14.8 nmol
Activity [11]: 55 nmol
Activity [12]: 360 U/mg protein
Activity [13]: 20.11 nmol
Activity [14]: 2.9 U/mg protein
Activity [15]: Dose-dependent effect
Activity [16]: Dose-dependent effect
Activity [17]: 5.5 µg/10^6 cells
Activity [18]: Dose-dependent effect
Activity [19]: 3 U/mg protein
Activity [20]: Dose-dependent effect
Activity [21]: 4.32 µg/10^6 cells
Activity [22]: 80 nmol
Activity [23]: 1.82 µg/10^6 cells
Activity [24]: 35 nmol
Activity [25]: 385 U/mg protein
Activity [26]: 3.8 µg/10^6 cells
Activity [27]: 125 U/mg protein
Activity [28]: Dose-dependent effect
Activity [29]: 3.1 µg/10^6 cells
Activity [30]: 60.5 nmol
Activity [31]: 4.25 U/mg protein
Activity [32]: 2.76 µg/10^6 cells
Activity [33]: 17 nmol
Activity [34]: 2.2 U/mg protein
Activity [35]: 150 U/mg protein
Activity [36]: Dose-dependent effect
IC50 [36]: 3 µg/mL (≈ 6.97 µM)

Cc1nc(-n2ncc3c(S[C@@H]4O[C@H](CO)[C@@H](O)[C@H]4O)ncnc32)c2c3c(sc2n1)CCc1ccccc1-3
Activity [1]: Dose-dependent effect
Activity [2]: 7.22 µg/10^6 cells
Activity [3]: 6.85 U/mg protein
Activity [4]: 40.12 nmol
Activity [5]: Dose-dependent effect
Activity [6]: 5.35 U/mg protein
Activity [7]: 9 U/mg protein
Activity [8]: 7.7 µg/10^6 cells
Activity [9]: 5.7 U/mg protein
Activity [10]: 30 nmol
Activity [11]: 28.45 nmol
Activity [12]: 110 U/mg protein
Activity [13]: 43.35 nmol
Activity [14]: 6 U/mg protein
Activity [15]: Dose-dependent effect
Activity [16]: Dose-dependent effect
Activity [17]: 9.5 µg/10^6 cells
Activity [18]: Dose-dependent effect
Activity [19]: 6 U/mg protein
Activity [20]: Dose-dependent effect
Activity [21]: 8.9 µg/10^6 cells
Activity [22]: 40.33 nmol
Activity [23]: 4.45 µg/10^6 cells
Activity [24]: 21.23 nmol
Activity [25]: 161 U/mg protein
Activity [26]: 5.35 µg/10^6 cells
Activity [27]: 70.4 U/mg protein
Activity [28]: Dose-dependent effect
Activity [29]: 5.16 µg/10^6 cells
Activity [30]: 35.85 nmol
Activity [31]: 6.6 U/mg protein
Activity [32]: 4.86 µg/10^6 cells
Activity [33]: 33.11 nmol
Activity [34]: 5.4 U/mg protein
Activity [35]: 80.2 U/mg protein
Activity [36]: Dose-dependent effect
IC50 [36]: 9.4 µg/mL (≈ 17.6 µM)
